Test results reported in ChEMBL document CHEMBL1148481, “Linker length modulates DNA cross-linking reactivity and cytotoxic potency of C8/C8' ether-linked C2-exo-unsaturated pyrrolo[2,1-c][1,4]benzodiazepine (PBD) dimers” (J Med Chem, 2004).

Legend:
[1] = system: Nucleic Acid; assay: Thermal stabilization of duplex form of calf thymus DNA after incubation for 18 hours; format: functional; conditions: Bos taurus
Procedure, shortened: (§1)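 UV melting of calf thymus DNA (100 μM phosphate, 50 μM bp) with ligand at 20 μM (ligand:DNA 1:5) in pH 7.00 buffer (10 mM sodium phosphate, 1 mM EDTA), ≤0.6% v/v MeOH with correction. Samples were preincubated at 37 °C for the stated time, heated at 1 °C/min over 45–98 °C and monitored at 260 nm. ΔTm is the midpoint shift versus free DNA, from at least three determinations.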

[2] = system: K562; assay: Inhibitory concentration against human K562 leukemia cells following incubation for 1 hour; format: functional, cell-based; conditions: K562, 1 h
Procedure, shortened: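 K562 cells in RPMI 1640 with 10% FCS and 2 mM glutamine were exposed to drug for 1 h at 37 °C in the dark, then washed. They were plated at 10⁴ cells/well (8 wells per sample) and grown 4 days. MTT was added for 5 h, formazan dissolved in DMSO, and OD read at 550 nm. IC50 is the dose reducing OD to 50% of control.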

[3] = system: Nucleic Acid; assay: Thermal stabilization of duplex form of calf thymus DNA after incubation for 0 hours; format: functional; conditions: Bos taurus; procedure, shortened: as §1
[4] = system: Nucleic Acid; assay: Thermal stabilization of duplex form of calf thymus DNA after incubation for 4 hours; format: functional; conditions: Bos taurus; procedure, shortened: as §1
[5] = Compound was tested for inhibition of restriction endonuclease BamH1 enzyme at a concentration of 25 uM;Inhibited
Procedure, shortened: (§2)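 BamHI protection assay: a 512-bp PvuII plasmid fragment with a single BamHI site (500 ng) was incubated with the PBD (methanol stock 10 mM) for 16 h at 37 °C. It was then digested with BamHI (10 units) for 1 h at 37 °C. Cut and uncut DNA were resolved on a 1% agarose TBE gel, stained with ethidium bromide, and the cut fraction was quantified versus dose.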

[6] = system: Nucleic Acid; assay: Compound dose required to induce 50 percent cross linking in naked plasmid pBR322 DNA following incubation with agent for 2 hours at 37 degree C; format: functional
Procedure, shortened: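 Denatured at 90 °C for 2.5 min in 30% DMSO and run on 0.8% agarose, 40 V, 14–16 h. Autoradiography and laser densitometry of double- vs single-stranded bands gave dose–response curves; mean of ≥3 experiments.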

[7] = Compound was tested for percentage inhibition of restriction endonuclease BamH1 enzyme at a concentration of 25 uM;Inhibited
[8] = system: K562; assay: Dose required to induce 50 percent decrease in tail moment of the DNA of K562 cells following a 1 hour treatment; format: functional, Homo sapiens
Procedure, shortened: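 Alkaline Comet assay in K562 cells after 1 h drug exposure, done on ice in subdued light. Cells were irradiated (10 Gy), embedded in agarose, lysed 1 h at pH 10.5, held in alkali 45 min and electrophoresed 25 min at pH 12.5. Slides were propidium iodide stained; 25 cells per duplicate slide. Value is the dose giving 50% decrease in tail moment relative to irradiated controls.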

[9] = Compound was tested for inhibition of restriction endonuclease BamH1 enzyme at a concentration of 17.5 uM;Inhibited; procedure, shortened: as §2
[10] = system: TK-10; assay: Compound was tested for 50% growth inhibition against human renal cancer TK-10 cell line; format: functional
[11] = system: RPMI-8226; assay: Compound was tested for 50% growth inhibition against human leukemia RPMI-8226 cell line; format: functional
[12] = system: MDA-N; assay: Compound was tested for 50% growth inhibition against human breast cancer MDA-N cell line; format: functional
[13] = system: Malme-3M; assay: Compound was tested for 50% growth inhibition against human melanoma MALME-3M cell line; format: functional
[14] = system: CAKI-1; assay: Compound was tested for 50% growth inhibition against human renal cancer CAKI-1 cell line; format: functional
[15] = system: U-251; assay: Compound was tested for 50% growth inhibition against human CNS cancer U251 cell line; format: functional
[16] = system: ACHN; assay: Compound was tested for 50% growth inhibition against human renal cancer ACHN cell line; format: functional
[17] = system: UACC-257; assay: Compound was tested for 50% growth inhibition against human melanoma UACC-257 cell line; format: functional
[18] = system: SR; assay: Compound was tested for 50% growth inhibition against human leukemia SR cell line; format: functional
[19] = system: LOX IMVI; assay: Compound was tested for 50% growth inhibition against human melanoma LOXIMVI cell line; format: functional
[20] = system: MCF7; assay: Compound was tested for 50% growth inhibition against human breast cancer MCF-7 cell line; format: functional
[21] = system: SF-539; assay: Compound was tested for 50% growth inhibition against human CNS cancer SF-539 cell line; format: functional
[22] = system: HT-29; assay: Compound was tested for 50% growth inhibition against human colon cancer HT-29 cell line; format: functional
[23] = system: OVCAR-3; assay: Compound was tested for 50% growth inhibition against human ovarian cancer OVCAR-3 cell line; format: functional
[24] = system: Hs-578T; assay: Compound was tested for 50% growth inhibition against human breast cancer HS 578T cell line; format: functional
[25] = system: MOLT-4; assay: Compound was tested for 50% growth inhibition against human leukemia MOLT-4 cell line; format: functional
[26] = system: NCI-H460; assay: Compound was tested for 50% growth inhibition against human non-small cell lung cancer NCI-H460 cell line; format: functional
[27] = system: CCRF-CEM; assay: Compound was tested for 50% growth inhibition against human leukemia CCRF-CEM cell line; format: functional
[28] = system: T47D; assay: Compound was tested for 50% growth inhibition against human breast cancer T-47D cell line; format: functional
[29] = system: 786-0; assay: Compound was tested for 50% growth inhibition against human renal cancer 786-0 cell line; format: functional
[30] = system: NCI/ADR-RES; assay: Compound was tested for 50% growth inhibition against human breast cancer NCI/ADR-RES cell line; format: functional
[31] = system: SK-MEL-28; assay: Compound was tested for 50% growth inhibition against human melanoma SK-MEL-28 cell line; format: functional
[32] = system: HOP-62; assay: Compound was tested for 50% growth inhibition against human non-small cell lung cancer HOP-62 cell line; format: functional
[33] = system: SF-268; assay: Compound was tested for 50% growth inhibition against human CNS cancer SF-268 cell line; format: functional
[34] = system: DU-145; assay: Compound was tested for 50% growth inhibition against human prostate cancer DU-145 cell line; format: functional
[35] = system: BT-549; assay: Compound was tested for 50% growth inhibition against human breast cancer BT-549 cell line; format: functional
[36] = system: A498; assay: Compound was tested for 50% growth inhibition against human renal cancer A498 cell line; format: functional
[37] = system: HCC 2998; assay: Compound was tested for 50% growth inhibition against human colon cancer HCC2998 cell line; format: functional
[38] = system: HCT-116; assay: Compound was tested for 50% growth inhibition against human colon cancer HCT116 cell line; format: functional
[39] = system: NCI-H23; assay: Compound was tested for 50% growth inhibition against human non-small cell lung cancer NCI-H23 cell line; format: functional
[40] = Compound was tested for inhibition of restriction endonuclease BamH1 enzyme at a concentration of 10 uM;Inhibited; procedure, shortened: as §2
[41] = system: SK-MEL-5; assay: Compound was tested for 50% growth inhibition against human melanoma SK-MEL-5 cell line; format: functional
[42] = system: UO-31; assay: Compound was tested for 50% growth inhibition against human renal cancer UO-31 cell line; format: functional
[43] = system: IGROV-1; assay: Compound was tested for 50% growth inhibition against human ovarian cancer IGROVI cell line; format: functional
[44] = system: SW-620; assay: Compound was tested for 50% growth inhibition against human colon cancer SW 620 cell line; format: functional
[45] = system: MDA-MB-231; assay: Compound was tested for 50% growth inhibition against human breast cancer MDA-MB-231/ATCC cell line; format: functional
[46] = system: NCI-H322M; assay: Compound was tested for 50% growth inhibition against human non-small cell lung cancer NCI-H322M cell line; format: functional
[47] = system: NCI-H226; assay: Compound was tested for 50% growth inhibition against human non-small cell lung cancer NCI-H226 cell line; format: functional
[48] = system: COLO 205; assay: Compound was tested for 50% growth inhibition against human colon cancer COLO 205 cell line; format: functional
[49] = system: SN12C; assay: Compound was tested for 50% growth inhibition against human renal cancer […] cell line; format: functional
[50] = system: SF-295; assay: Compound was tested for 50% growth inhibition against human CNS cancer SF-295 cell line; format: functional
[51] = system: M14; assay: Compound was tested for 50% growth inhibition against human melanoma M14 cell line; format: functional
[52] = system: HL-60; assay: Compound was tested for 50% growth inhibition against human leukemia […] cell line; format: functional
[53] = system: EKVX; assay: Compound was tested for 50% growth inhibition against human non-small cell lung cancer EKVX cell line; format: functional
[54] = system: HCT-15; assay: Compound was tested for 50% growth inhibition against human colon cancer HCT-15 cell line; format: functional
[55] = system: SNB-19; assay: Compound was tested for 50% growth inhibition against human CNS cancer SNB-19 cell line; format: functional
[56] = system: A549; assay: Compound was tested for 50% growth inhibition against human non-small cell lung cancer A549/ATCC cell line; format: functional
[57] = system: PC-3; assay: Compound was tested for 50% growth inhibition against human prostate cancer PC-3 cell line; format: functional
[58] = system: SK-OV-3; assay: Compound was tested for 50% growth inhibition against human ovarian cancer SK-OV-3 cell line; format: functional
[59] = system: KM12; assay: Compound was tested for 50% growth inhibition against human colon cancer KM12 cell line; format: functional
[60] = system: OVCAR-5; assay: Compound was tested for 50% growth inhibition against human ovarian cancer OVCAR-5 cell line; format: functional
[61] = system: HOP-92; assay: Compound was tested for 50% growth inhibition against human non-small cell lung cancer […] cell line; format: functional
[62] = system: OVCAR-8; assay: Compound was tested for 50% growth inhibition against human ovarian cancer OVCAR-8 cell line; format: functional

## COc1cc2c(cc1OCCCOc1cc3c(cc1OC)C(=O)N1CCC[C@H]1C=N3)N=C[C@@H]1CCCN1C2=O [DSB-120]
[1]
  ΔTm: 15.1 °C
[2]
  IC50: 200 nM
[3]
  ΔTm: 10.2 °C
[4]
  ΔTm: 13.1 °C
[5]
  Activity: Inhibited
[6]
  C50: 0.055 µM

## Cc1ccc2c(c1O)NC(O)C1CC(/C=C/C(N)=O)=CN1C2=O (stereo unspecified)
[7]
  inhibition: 12%

## C/C=C1\C[C@H]2C=Nc3cc(O)c(OC)cc3C(=O)N2C1
[1]
  ΔTm: 2.6 °C
[3]
  ΔTm: 1 °C
[4]
  ΔTm: 2.4 °C

## C=C1C[C@H]2C=Nc3cc(OCCCOc4cc5c(cc4OC)C(=O)N4CC(=C)C[C@H]4C=N5)c(OC)cc3C(=O)N2C1 [SJG-136]
[1]
  ΔTm: 33.6 °C
[2]
  IC50: 43 nM
[8]
  C50: 0.03 µM
[3]
  ΔTm: 25.7 °C
[4]
  ΔTm: 31.9 °C
[9]
  Activity: Inhibited
[6]
  C50: 0.045 µM

## COc1cc2c(cc1OCCCCCOc1cc3c(cc1OC)C(=O)N1CCC[C@H]1C=N3)N=C[C@@H]1CCCN1C2=O
[1]
  ΔTm: 9.4 °C
[2]
  IC50: 500 nM
[3]
  ΔTm: 3.3 °C
[4]
  ΔTm: 5.9 °C
[6]
  C50: 0.07 µM

## C=C1C[C@H]2C=Nc3cc(OCCCCCOc4cc5c(cc4OC)C(=O)N4CC(=C)C[C@H]4C=N5)c(OC)cc3C(=O)N2C1
[10]
  GI50: 0.295 nM
[1]
  ΔTm: 25.8 °C
[11]
  GI50: 0.186 nM
[12]
  GI50: 0.209 nM
[13]
  GI50: 0.162 nM
[14]
  GI50: 0.178 nM
[15]
  GI50: 0.0427 nM
[16]
  GI50: 0.0251 nM
[17]
  GI50: 0.525 nM
[18]
  GI50: < 0.001 nM
[2]
  IC50: < 1 nM
[19]
  GI50: 0.0549 nM
[20]
  GI50: 0.0933 nM
[8]
  C50: 0.009 µM
[21]
  GI50: 0.0363 nM
[22]
  GI50: 0.224 nM
[23]
  GI50: 0.2 nM
[3]
  ΔTm: 24.9 °C
[24]
  GI50: 0.302 nM
[25]
  GI50: 0.012 nM
[26]
  GI50: 0.0955 nM
[27]
  GI50: 0.00646 nM
[28]
  GI50: 0.0199 nM
[29]
  GI50: 0.0977 nM
[30]
  GI50: 7.94 nM
[4]
  ΔTm: 25.5 °C
[31]
  GI50: 0.219 nM
[32]
  GI50: 0.117 nM
[33]
  GI50: 0.0501 nM
[34]
  GI50: 0.049 nM
[35]
  GI50: 0.162 nM
[36]
  GI50: 0.224 nM
[37]
  GI50: 0.186 nM
[38]
  GI50: 0.174 nM
[39]
  GI50: 0.0832 nM
[40]
  Activity: Inhibited
[41]
  GI50: 0.245 nM
[42]
  GI50: 0.251 nM
[43]
  GI50: 0.0049 nM
[44]
  GI50: 0.288 nM
[45]
  GI50: 0.371 nM
[46]
  GI50: 0.468 nM
[47]
  GI50: 0.162 nM
[48]
  GI50: 0.166 nM
[49]
  GI50: 0.0269 nM
[50]
  GI50: 0.038 nM
[51]
  GI50: 0.141 nM
[52]
  GI50: 0.0148 nM
[53]
  GI50: 1.58 nM
[54]
  GI50: 1.74 nM
[55]
  GI50: 0.105 nM
[56]
  GI50: 0.123 nM
[57]
  GI50: 0.617 nM
[58]
  GI50: 0.162 nM
[59]
  GI50: 0.245 nM
[6]
  C50: 0.004 µM
[60]
  GI50: 0.309 nM
[61]
  GI50: 0.112 nM
[62]
  GI50: 0.195 nM
